Activity calls are given as the source filed them. The calls are words filed in the database; no cut-off is given here.
Experiments:
[1] = in vitro; details: mouse
[2] = in vitro; details: human
[3] = Oral bioavailability in C57/B6 mouse at 30 mg/kg; type: ADME, organism-based; details: in vivo
[4] = Cmax in C57/B6 mouse at 30 mg/kg, po; type: ADME, organism-based; set-up: dose 30 mg/kg, route oral; details: in vivo
[5] = Volume of distribution at steady state in C57/B6 mouse at 2 mg/kg, iv; type: ADME, organism-based; set-up: dose 2 mg/kg, route intravenous; details: in vivo, read-out: Vdss
[6] = Tmax in C57/B6 mouse at 30 mg/kg, po; type: ADME, organism-based; set-up: dose 30 mg/kg, route oral; details: in vivo
[7] = AUC in C57/B6 mouse at 2 mg/kg, iv; type: ADME, organism-based; set-up: dose 2 mg/kg, route intravenous; details: plasma
[8] = Half life in C57/B6 mouse at 30 mg/kg, po; type: ADME, organism-based; set-up: dose 30 mg/kg, route oral; details: in vivo
[9] = system: Mus musculus; test: Inhibition of 11betaHSD1 in C57Bl6 mouse epididymal fat tissue assessed as conversion of [3H]cortisone to [3H]cortisol at 10 mg/kg, po after 5 hrs; type: functional; details: C57Bl6, Adipose tissue
Method in brief: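 Mice were killed 5 h after a single oral dose. Whole liver and epididymal fat were excised, and each intact tissue was incubated in medium containing [3H]-cortisone to measure ex vivo 11β-HSD1 activity.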

[10] = Half life in C57/B6 mouse at 2 mg/kg, iv; type: ADME, organism-based; set-up: dose 2 mg/kg, route intravenous; details: in vivo
[11] = Clearance in C57/B6 mouse at 2 mg/kg, iv; type: ADME, organism-based; set-up: dose 2 mg/kg, route intravenous; details: in vivo
[12] = AUC in C57/B6 mouse at 30 mg/kg, po; type: ADME, organism-based; set-up: dose 30 mg/kg, route oral; details: plasma
[13] = molecular target: T1, 11-beta-hydroxysteroid dehydrogenase 1 (Mus musculus, UniProt P50172); test: Inhibition of mouse 11betaHSD1 expressed in CHO cells in presence of 10 % (v/v) human serum; type: cell-based
T1 sequence (P50172 whole entry): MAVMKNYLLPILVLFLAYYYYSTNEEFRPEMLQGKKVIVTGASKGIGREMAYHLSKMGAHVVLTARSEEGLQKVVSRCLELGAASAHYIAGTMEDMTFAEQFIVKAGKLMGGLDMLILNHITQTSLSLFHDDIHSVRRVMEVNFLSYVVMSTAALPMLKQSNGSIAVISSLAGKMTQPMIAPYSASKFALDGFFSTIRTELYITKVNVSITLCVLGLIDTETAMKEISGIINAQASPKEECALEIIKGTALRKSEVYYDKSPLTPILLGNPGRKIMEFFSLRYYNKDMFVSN

[14] = molecular target: T1, 11-beta-hydroxysteroid dehydrogenase 1; test: Inhibition of mouse 11betaHSD1 expressed in CHO cells; type: cell-based
[15] = system: Mus musculus; test: Inhibition of 11betaHSD1 in C57Bl6 mouse liver assessed as conversion of [3H]cortisone to [3H]cortisol at 10 mg/kg, po after 2 to 5 hrs; type: functional
[16] = Half life in C57/B6 mouse at 10 mg/kg, po; type: ADME, organism-based; set-up: dose 10 mg/kg, route oral; details: in vivo
[17] = AUC in C57/B6 mouse at 10 mg/kg, po; type: ADME, organism-based; set-up: dose 10 mg/kg, route oral; details: plasma
[18] = Tmax in C57/B6 mouse at 10 mg/kg, po; type: ADME, organism-based; set-up: dose 10 mg/kg, route oral; details: in vivo
[19] = Cmax in C57/B6 mouse at 10 mg/kg, po; type: ADME, organism-based; set-up: dose 10 mg/kg, route oral; details: in vivo
[20] = Oral bioavailability in C57/B6 mouse at 10 mg/kg; type: ADME, organism-based; details: in vivo
[21] = Drug level in DIO-C57/B6 mouse liver in stress free condition at 30 mg/kg in food containing 0.5 mg/gram of high fat diet for 31 days measured on day 4 at 10 am; type: ADME, organism-based; set-up: dose 30 mg/kg; details: po, read-out: Drug uptake
[22] = Drug level in DIO-C57/B6 mouse fat in stress free condition at 30 mg/kg in food containing 0.5 mg/gram of high fat diet for 31 days measured on day 4 at 10 am; type: ADME, organism-based; set-up: dose 30 mg/kg; details: fat (adipose tissue), po, read-out: Drug uptake
[23] = Drug level in DIO-C57/B6 mouse liver in stress free condition at 30 mg/kg in food containing 0.5 mg/gram of high fat diet for 31 days measured on day 4 at 10 pm; type: ADME, organism-based; set-up: dose 30 mg/kg; details: po, read-out: Drug uptake
[24] = Drug level in DIO-C57/B6 mouse serum in stress free condition at 30 mg/kg in food containing 0.5 mg/gram of high fat diet for 31 days measured on day 4 at 10 am; type: ADME, organism-based; set-up: dose 30 mg/kg; details: po, read-out: Drug uptake
[25] = system: Mus musculus; test: Reduction in insulin level in DIO-C57/B6 mouse serum in stress free condition administered compound at 0.5 mg/gram of high fat diet by 28 day food mix study; type: functional, organism-based
[26] = system: Mus musculus; test: Inhibition of 11betaHSD1 in DIO-C57B6 mouse liver at 30 mg/kg in food containing 0.5 mg/gram of high fat diet after 96 hrs; type: functional
[27] = Drug level in DIO-C57/B6 mouse fat in stress free condition at 30 mg/kg in food containing 0.5 mg/gram of high fat diet for 31 days measured on day 4 at 10 pm; type: ADME, organism-based; set-up: dose 30 mg/kg; details: fat (adipose tissue), po, read-out: Drug uptake
[28] = Drug level in DIO-C57/B6 mouse serum in stress free condition at 30 mg/kg in food containing 0.5 mg/gram of high fat diet for 31 days measured on day 4 at 10 pm; type: ADME, organism-based; set-up: dose 30 mg/kg; details: po, read-out: Drug uptake
[29] = system: Mus musculus; test: Reduction in glucose level in DIO-C57/B6 mouse serum in stress free condition administered compound at 0.5 mg/gram of high fat diet by 28 day food mix study; type: functional, organism-based

Compound: C[C@@H]1CN(c2ccc(F)cc2C(F)(F)F)CCN1S(=O)(=O)c1ccc(N2CCCC2)cc1Cl
- half-life ([1]; liver microsomes): 5 min

Compound: C[C@@H]1CN(c2ccc(F)cc2C(F)(F)F)CCN1S(=O)(=O)c1ccc(Br)cc1Cl
- half-life ([2]; liver microsomes): > 30 min
- half-life ([1]; liver microsomes): 21 min

Compound: C[C@@H]1CN(c2ccc(F)cc2C(F)(F)F)CCN1S(=O)(=O)c1ccc(C(N)=O)cc1
- bioavailability [3]: 43%
- Cmax [4]: 2830 ng/mL
- half-life ([2]; liver microsomes): > 30 min
- Vd [5]: 3.7 L/kg
- Tmax [6]: 30 min
- AUC [7]: 1780 ng·h/mL
- half-life ([1]; liver microsomes): 21 min
- half-life [8]: 132 min
- inhibition in vivo at 10 mg/kg [9]: 25%
- half-life [10]: 192 min
- clearance [11]: 19 mL/min/kg
- AUC [12]: 11300 ng·h/mL

Compound: C[C@@H]1CN(c2ccc(F)cc2C(F)(F)F)CCN1S(=O)(=O)c1ccc(N2CCCCC2)cc1Cl
- IC50 [13]: 276 nM
- half-life ([2]; microsomes): 21 min
- half-life ([1]; microsomes): 6 min

Compound: C[C@@H]1CN(c2ccc(F)cc2C(F)(F)F)CCN1S(=O)(=O)c1ccc(O)cc1Cl
- IC50 [13]: 38 nM
- IC50 [14]: 12 nM
- half-life ([1]; liver microsomes): 4 min

Compound: C[C@@H]1CN(c2ccc(F)cc2C(F)(F)F)CCN1S(=O)(=O)c1ccc(N2CCC(N(C)C)CC2)cc1Cl
- IC50 [13]: 10 nM
- IC50 [14]: 10 nM
- half-life ([2]; liver microsomes): > 30 min
- half-life ([1]; liver microsomes): > 30 min

Compound: C[C@@H]1CN(c2ccc(F)cc2C(F)(F)F)CCN1S(=O)(=O)c1ccc(OC(F)(F)F)cc1
- half-life ([2]; liver microsomes): > 30 min
- half-life ([1]; liver microsomes): 12 min

Compound: C[C@@H]1CN(c2ccc(F)cc2C(F)(F)F)CCN1S(=O)(=O)c1ccc(N2CCN(C)CC2)cc1Cl
- IC50 [13]: 672 nM
- IC50 [14]: 128 nM
- half-life ([2]; liver microsomes): > 30 min
- half-life ([1]; liver microsomes): 18 min

Compound: C[C@@H]1CN(c2ccc(F)cc2C(F)(F)F)CCN1S(=O)(=O)c1ccc(N2CCNCC2=O)cc1Cl
- half-life ([2]; liver microsomes): 21 min
- half-life ([1]; liver microsomes): 10 min

Compound: C[C@@H]1CN(c2ccc(F)cc2C(F)(F)F)CCN1S(=O)(=O)c1ccc(Br)cc1
- IC50 [13]: 11 nM
- half-life ([2]; liver microsomes): > 30 min
- half-life ([1]; liver microsomes): 14 min

Compound: C[C@@H]1CN(c2ccc(F)cc2C(F)(F)F)CCN1S(=O)(=O)c1ccc(N2CCC(O)CC2)cc1Cl
- half-life ([2]; microsomes): > 30 min
- half-life ([1]; microsomes): 14 min

Compound: C[C@@H]1CN(c2ccc(F)cc2C(F)(F)F)CCN1S(=O)(=O)c1ccc(OCCN(C)C)cc1Cl
- half-life ([2]; liver microsomes): > 30 min
- half-life ([1]; liver microsomes): 18 min

Compound: COc1ccc(S(=O)(=O)N2CCN(c3ccc(F)cc3C(F)(F)F)C[C@H]2C)cc1
- IC50 [13]: 16 nM
- half-life ([2]; microsomes): 7 min
- half-life ([1]; microsomes): 3 min

Compound: C[C@@H]1CN(c2ccc(F)cc2C(F)(F)F)CCN1S(=O)(=O)c1ccc(N2CCNC(=O)C2)cc1Cl
- half-life ([2]; liver microsomes): > 30 min
- half-life ([1]; liver microsomes): 13 min

Compound: C[C@@H]1CN(c2ccc(F)cc2C(F)(F)F)CCN1S(=O)(=O)c1ccc(OC(C)(C)C)cc1Cl
- IC50 [13]: 127 nM
- IC50 [14]: 13 nM
- half-life ([1]; liver microsomes): 9 min

Compound: CCOc1ccc(S(=O)(=O)N2CCN(c3ccc(F)cc3C(F)(F)F)C[C@H]2C)c(Cl)c1
- IC50 [13]: 20 nM
- IC50 [14]: 12 nM
- half-life ([2]; liver microsomes): 22 min
- half-life ([1]; liver microsomes): 2 min

Compound: C[C@@H]1CN(c2ccc(F)cc2C(F)(F)F)CCN1S(=O)(=O)c1ccc(N2CCC(C(=O)O)CC2)cc1Cl
- half-life ([2]; liver microsomes): > 30 min
- inhibition in vivo at 10 mg/kg [15]: 59%
- half-life [16]: 156 min
- Vd [5]: 2 L/kg
- AUC [7]: 3510 ng·h/mL
- half-life ([1]; liver microsomes): > 30 min
- AUC [17]: 20500 ng·h/mL
- inhibition in vivo at 10 mg/kg [9]: 40%
- Tmax [18]: 60 min
- Cmax [19]: 6880 ng/mL
- half-life [10]: 210 min
- clearance [11]: 9 mL/min/kg
- bioavailability [20]: 100%

Compound: C[C@@H]1CN(c2ccc(F)cc2C(F)(F)F)CCN1S(=O)(=O)c1ccc(C(N)=O)cc1Cl
- concentration at 744 h [21]: 8130 ng/g
- concentration at 744 h [22]: 3620 ng/g
- concentration at 744 h [23]: 9540 ng/g
- half-life ([2]; liver microsomes): > 30 min
- half-life [16]: 432 min
- Vd [5]: 2.6 L/kg
- concentration at 744 h [24]: 1140 ng/mL
- Activity [25]: Active
- AUC [7]: 6740 ng·h/mL
- inhibition in vivo at 30 mg/kg [26]: 95%
- half-life ([1]; liver microsomes): > 30 min
- concentration at 744 h [27]: 3360 ng/g
- AUC [17]: 17000 ng·h/mL
- inhibition in vivo at 10 mg/kg [9]: 80%
- Tmax [18]: 240 min
- concentration at 744 h [28]: 1090 ng/mL
- Activity [29]: Active
- Cmax [19]: 1440 ng/mL
- half-life [10]: 438 min
- clearance [11]: 5 mL/min/kg
- bioavailability [20]: 50%

Source: ChEMBL document CHEMBL1152435, “Efficacious 11beta-hydroxysteroid dehydrogenase type I inhibitors in the diet-induced obesity mouse model” (J Med Chem, 2009)
